The term Ki denotes the dissociation constant of the complex between target and ligand, obtained from inhibition or displacement. The solubility is the concentration that dissolves in the medium under given conditions. For orientation: pKa means the negative logarithm of the acid dissociation constant. What is called inhibition is the drop in the measured response relative to a control, in per cent. What is called efflux ratio is a quotient of directional permeabilities that is used to spot active efflux.

Data set [1] can be described thus: Clearance in human hepatocytes assessed per 10^6 cells. It is filed as ADME, cell-based, Hepatocyte. The following applies: read-out: CLH.
The target in data set [2] is Phosphodiesterase 8 (Homo sapiens, UniProt O95263+O60658). Put plainly: Inhibition of human recombinant PDE8 assessed as inhibition of [3H]cAMP hydrolysis by scintillation proximity assay. The format is protein assay. In outline:
(§1)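 Scintillation proximity assay on recombinant human PDEs 1–11, with [³H]cAMP as substrate and hydrolysis of cAMP to AMP as read-out. Ki values are means of two experiments.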
For orientation: SPA uses beads or plates that emit light when radiolabelled molecules are held near them.

Data set [3] has as its target cGMP-dependent 3',5'-cyclic phosphodiesterase (Homo sapiens, UniProt O00408). As to the kind of experiment: Inhibition of human recombinant PDE2 assessed as inhibition of [3H]cAMP hydrolysis by scintillation proximity assay. In outline:
as §1

The target of data set [4] is cGMP-specific 3',5'-cyclic phosphodiesterase (Homo sapiens, UniProt O76074). Put plainly: Inhibition of human recombinant PDE5 assessed as inhibition of [3H]cAMP hydrolysis by scintillation proximity assay. In outline:
as §1

Data set [5] deals with Phosphodiesterase 1 (Homo sapiens, UniProt P54750+Q01064+Q14123). As to the kind of experiment: Inhibition of human recombinant PDE1 assessed as inhibition of [3H]cAMP hydrolysis by scintillation proximity assay. The format is protein assay. Put shortly: as §1
The nature of data set [6]: Toxicity in Cebus monkey assessed as akathisia at 3 to 6 mg/kg, po. It is filed as organism-based. Details: dose 3-6 mg/kg, route oral. The settings on record: in vivo.
The target in data set [7] is cGMP-inhibited 3',5'-cyclic phosphodiesterase 3A (Homo sapiens, UniProt Q14432). As to the kind of experiment: Inhibition of human recombinant PDE3A assessed as inhibition of [3H]cAMP hydrolysis by scintillation proximity assay. Put shortly: as §1
Sequence of cGMP-inhibited 3',5'-cyclic phosphodiesterase 3A (Q14432 whole entry): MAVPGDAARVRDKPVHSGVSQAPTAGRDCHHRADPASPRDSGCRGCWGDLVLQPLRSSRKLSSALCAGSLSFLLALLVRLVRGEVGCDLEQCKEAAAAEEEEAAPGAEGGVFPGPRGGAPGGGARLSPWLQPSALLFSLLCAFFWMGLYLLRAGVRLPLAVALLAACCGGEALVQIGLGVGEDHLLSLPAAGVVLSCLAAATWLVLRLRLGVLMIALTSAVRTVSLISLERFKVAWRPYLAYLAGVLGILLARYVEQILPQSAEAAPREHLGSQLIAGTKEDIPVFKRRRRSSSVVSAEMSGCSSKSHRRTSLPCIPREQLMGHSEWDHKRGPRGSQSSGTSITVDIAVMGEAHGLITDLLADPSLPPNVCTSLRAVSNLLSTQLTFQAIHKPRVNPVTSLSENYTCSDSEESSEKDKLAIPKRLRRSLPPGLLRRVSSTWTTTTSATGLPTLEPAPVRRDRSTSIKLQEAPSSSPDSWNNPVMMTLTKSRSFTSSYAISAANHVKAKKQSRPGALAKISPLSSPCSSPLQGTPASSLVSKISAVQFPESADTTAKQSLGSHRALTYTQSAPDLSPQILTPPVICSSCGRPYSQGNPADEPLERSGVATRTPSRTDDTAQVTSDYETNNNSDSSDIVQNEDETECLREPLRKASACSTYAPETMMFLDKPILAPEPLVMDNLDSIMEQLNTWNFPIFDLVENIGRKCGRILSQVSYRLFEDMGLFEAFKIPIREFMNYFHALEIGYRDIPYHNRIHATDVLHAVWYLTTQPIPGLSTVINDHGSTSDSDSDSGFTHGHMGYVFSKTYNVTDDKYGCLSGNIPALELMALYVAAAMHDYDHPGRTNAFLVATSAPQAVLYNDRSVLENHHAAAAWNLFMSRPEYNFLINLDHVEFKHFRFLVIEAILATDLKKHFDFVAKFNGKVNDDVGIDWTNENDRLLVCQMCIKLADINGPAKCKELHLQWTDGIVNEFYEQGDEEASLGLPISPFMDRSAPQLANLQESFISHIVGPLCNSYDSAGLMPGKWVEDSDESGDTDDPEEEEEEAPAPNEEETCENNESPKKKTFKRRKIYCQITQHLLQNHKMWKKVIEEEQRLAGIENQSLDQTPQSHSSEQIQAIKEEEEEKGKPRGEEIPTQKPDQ
Data set [8] concerns Rattus norvegicus. As to the kind of experiment: Antipsychotic activity in CD rat assessed as inhibition of MK801-induced hyperactivity at 3 mg/kg, po. More on the design: dose 3 mg/kg. The format is functional, organism-based. Put shortly:
(§2)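 Male CD rats were habituated to locomotor activity chambers 24 h before testing. On test day, MK-801 (0.3 mg/kg, sc) was co-administered with the PDE10 inhibitor (po) and the rats were placed in the apparatus. Inhibition is the activity of the inhibitor+MK-801 group as a percent of the vehicle+MK-801 group.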

The target of data set [9] is Phosphodiesterase 4 (Homo sapiens, UniProt P27815+Q08499+Q07343+Q08493). As to the kind of experiment: Inhibition of human recombinant PDE4 assessed as inhibition of [3H]cAMP hydrolysis by scintillation proximity assay. It is filed as protein assay. In outline:
as §1

For data set [10], the target named is High affinity cGMP-specific 3',5'-cyclic phosphodiesterase 9A (Homo sapiens, UniProt O76083). Put plainly: Inhibition of human recombinant PDE9 assessed as inhibition of [3H]cAMP hydrolysis by scintillation proximity assay. In outline:
as §1

For data set [11], the target named is Phosphodiesterase 6. As to the kind of experiment: Inhibition of human recombinant PDE6 assessed as inhibition of [3H]cAMP hydrolysis by scintillation proximity assay. The format is protein assay. Put shortly: as §1
Data set [12] deals with Dual 3',5'-cyclic-AMP and -GMP phosphodiesterase 11A (Homo sapiens, UniProt Q9HCR9). Put plainly: Inhibition of human recombinant PDE11 assessed as inhibition of [3H]cAMP hydrolysis by scintillation proximity assay. Put shortly: as §1
Sequence of Dual 3',5'-cyclic-AMP and -GMP phosphodiesterase 11A (Q9HCR9 whole entry): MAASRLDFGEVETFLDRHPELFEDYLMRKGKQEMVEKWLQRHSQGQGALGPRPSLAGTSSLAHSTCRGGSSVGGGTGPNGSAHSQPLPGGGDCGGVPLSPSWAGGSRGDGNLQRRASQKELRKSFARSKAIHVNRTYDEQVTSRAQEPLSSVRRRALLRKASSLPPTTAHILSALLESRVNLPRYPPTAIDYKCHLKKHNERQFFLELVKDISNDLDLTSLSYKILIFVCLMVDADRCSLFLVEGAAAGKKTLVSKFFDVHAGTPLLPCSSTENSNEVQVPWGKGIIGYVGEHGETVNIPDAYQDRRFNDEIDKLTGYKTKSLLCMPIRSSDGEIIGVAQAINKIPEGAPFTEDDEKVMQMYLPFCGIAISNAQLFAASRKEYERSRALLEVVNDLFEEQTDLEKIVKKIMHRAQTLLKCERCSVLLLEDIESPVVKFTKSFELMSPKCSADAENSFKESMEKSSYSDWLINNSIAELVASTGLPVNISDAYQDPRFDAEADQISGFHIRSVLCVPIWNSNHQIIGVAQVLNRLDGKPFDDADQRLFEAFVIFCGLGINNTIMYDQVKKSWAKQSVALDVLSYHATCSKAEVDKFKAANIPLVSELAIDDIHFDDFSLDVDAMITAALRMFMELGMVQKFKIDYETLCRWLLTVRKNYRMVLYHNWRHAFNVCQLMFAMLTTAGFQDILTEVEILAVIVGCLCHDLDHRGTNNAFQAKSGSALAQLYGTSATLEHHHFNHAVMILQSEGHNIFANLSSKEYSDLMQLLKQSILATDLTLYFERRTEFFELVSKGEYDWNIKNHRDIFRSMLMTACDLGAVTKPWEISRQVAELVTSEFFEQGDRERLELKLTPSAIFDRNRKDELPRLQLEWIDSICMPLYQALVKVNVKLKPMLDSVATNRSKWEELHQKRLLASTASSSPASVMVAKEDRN
Data set [13] can be described thus: Clearance in monkey hepatocytes assessed per 10^6 cells. It is filed as ADME, cell-based, Macaca mulatta, Hepatocyte. The following applies: rhesus monkey, read-out: CLH.
A short description of data set [14]: Solubility of the compound in 2% DMSO at pH 7.4. The format is physicochemical.
The nature of data set [15]: Dissociation constant, pKa of the compound. The format is physicochemical.
Data set [16] concerns the target hERG (KCNH2) (Homo sapiens, UniProt Q12809). As to the kind of experiment: Inhibition of human ERG at 10 uM. Put shortly: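 hERG inhibition was measured on the IonWorks platform at 10 µM.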
Data set [17] in a line: Efflux ratio in human Caco2 cells. It is filed as ADME, cell-based. The settings on record: Caco-2. In general terms: Caco-2 cells form a polarised layer with tight junctions and transporters.
Data set [18] has as its target cAMP and cAMP-inhibited cGMP 3',5'-cyclic phosphodiesterase 10A (Homo sapiens, UniProt Q9Y233). Put plainly: Inhibition of human recombinant PDE10A assessed as inhibition of [3H]cAMP hydrolysis by scintillation proximity assay. In outline: as §1
Data set [19] is described as follows: Toxicity in Cebus monkey assessed as extrapyramidal symptoms at 3 to 6 mg/kg, po. Details: dose 3-6 mg/kg, route oral. The format is organism-based. The settings on record: in vivo.
Data set [20] has as its target T1, High affinity 3',5'-cyclic-AMP phosphodiesterase 7A (Homo sapiens, UniProt Q13946). As to the kind of experiment: Inhibition of human recombinant PDE7A1 assessed as inhibition of [3H]cAMP hydrolysis at 3 uM by scintillation proximity assay. In outline: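 Recombinant human PDE3A or PDE7A1 was tested at a single 3 µM level in the scintillation proximity assay, with [³H]cAMP as substrate and cAMP-to-AMP hydrolysis as read-out. Results are expressed as % inhibition.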

A short description of data set [21]: Clearance in rat hepatocytes assessed per 10^6 cells. It is filed as ADME, cell-based, Hepatocyte. The settings on record: read-out: CLH.
The subject of data set [22] is Rattus norvegicus. As to the kind of experiment: Antipsychotic activity in CD rat assessed as inhibition of MK801-induced hyperactivity at 30 mg/kg, po. The format is functional, organism-based. More on the design: dose 30 mg/kg. Put shortly: as §2
Data set [23] has as its target T1, High affinity 3',5'-cyclic-AMP phosphodiesterase 7A. As to the kind of experiment: Inhibition of human recombinant PDE7A1 assessed as inhibition of [3H]cAMP hydrolysis by scintillation proximity assay. Put shortly: as §1
Data set [24] can be described thus: Drug uptake in CD rat brain at 30 mg/kg, po after 1 hr. The format is ADME, organism-based. Details: dose 30 mg/kg, route oral.

Each structure is given as a SMILES string. Active and inactive are the calls of the source. No cut-off for these calls is given here.

Sequence of High affinity cGMP-specific 3',5'-cyclic phosphodiesterase 9A (O76083 whole entry): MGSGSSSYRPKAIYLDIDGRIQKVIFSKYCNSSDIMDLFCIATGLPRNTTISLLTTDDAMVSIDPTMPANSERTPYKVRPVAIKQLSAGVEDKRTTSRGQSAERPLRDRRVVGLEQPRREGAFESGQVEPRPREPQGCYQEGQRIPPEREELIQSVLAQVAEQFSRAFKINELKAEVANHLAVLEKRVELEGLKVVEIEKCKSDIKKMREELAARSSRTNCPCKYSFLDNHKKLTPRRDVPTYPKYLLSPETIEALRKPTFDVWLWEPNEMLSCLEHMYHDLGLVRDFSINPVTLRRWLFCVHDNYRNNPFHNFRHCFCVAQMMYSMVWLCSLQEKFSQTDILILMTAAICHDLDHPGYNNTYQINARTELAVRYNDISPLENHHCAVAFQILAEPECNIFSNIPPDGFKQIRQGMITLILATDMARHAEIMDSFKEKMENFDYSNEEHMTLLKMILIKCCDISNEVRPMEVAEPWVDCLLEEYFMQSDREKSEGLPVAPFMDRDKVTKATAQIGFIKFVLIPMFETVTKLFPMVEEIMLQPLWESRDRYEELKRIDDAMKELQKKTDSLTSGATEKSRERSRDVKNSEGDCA
Sequence of hERG (KCNH2) (Q12809 whole entry): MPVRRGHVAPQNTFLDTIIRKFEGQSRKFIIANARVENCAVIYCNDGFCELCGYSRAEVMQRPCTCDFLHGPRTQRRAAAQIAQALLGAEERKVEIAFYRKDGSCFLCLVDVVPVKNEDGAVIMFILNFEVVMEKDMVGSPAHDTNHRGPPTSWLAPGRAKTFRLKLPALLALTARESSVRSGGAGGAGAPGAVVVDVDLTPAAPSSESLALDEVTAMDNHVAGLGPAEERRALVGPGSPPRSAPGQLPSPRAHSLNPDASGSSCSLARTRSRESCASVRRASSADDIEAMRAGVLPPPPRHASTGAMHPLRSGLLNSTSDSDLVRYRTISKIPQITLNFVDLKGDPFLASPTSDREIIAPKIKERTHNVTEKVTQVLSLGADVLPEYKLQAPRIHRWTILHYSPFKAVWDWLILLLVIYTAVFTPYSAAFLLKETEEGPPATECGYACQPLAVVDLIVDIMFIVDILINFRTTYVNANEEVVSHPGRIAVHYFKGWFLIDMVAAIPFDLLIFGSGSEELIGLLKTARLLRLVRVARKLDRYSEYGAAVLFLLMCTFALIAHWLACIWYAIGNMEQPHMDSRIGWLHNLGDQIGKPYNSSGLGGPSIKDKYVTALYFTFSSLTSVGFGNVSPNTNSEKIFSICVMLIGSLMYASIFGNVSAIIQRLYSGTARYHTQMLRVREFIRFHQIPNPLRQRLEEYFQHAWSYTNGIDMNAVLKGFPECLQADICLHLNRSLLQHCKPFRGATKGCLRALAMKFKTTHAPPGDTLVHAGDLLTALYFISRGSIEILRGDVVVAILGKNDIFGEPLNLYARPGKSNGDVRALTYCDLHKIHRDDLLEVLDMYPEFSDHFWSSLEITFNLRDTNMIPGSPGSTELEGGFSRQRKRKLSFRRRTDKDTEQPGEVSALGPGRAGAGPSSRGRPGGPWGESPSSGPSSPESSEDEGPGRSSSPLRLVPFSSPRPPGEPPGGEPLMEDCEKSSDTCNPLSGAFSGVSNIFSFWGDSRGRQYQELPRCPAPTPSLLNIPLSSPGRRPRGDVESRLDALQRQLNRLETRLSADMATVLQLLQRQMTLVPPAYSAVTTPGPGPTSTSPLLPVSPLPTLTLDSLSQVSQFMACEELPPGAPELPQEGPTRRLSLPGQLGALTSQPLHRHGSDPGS
T1 sequence (Q13946 whole entry): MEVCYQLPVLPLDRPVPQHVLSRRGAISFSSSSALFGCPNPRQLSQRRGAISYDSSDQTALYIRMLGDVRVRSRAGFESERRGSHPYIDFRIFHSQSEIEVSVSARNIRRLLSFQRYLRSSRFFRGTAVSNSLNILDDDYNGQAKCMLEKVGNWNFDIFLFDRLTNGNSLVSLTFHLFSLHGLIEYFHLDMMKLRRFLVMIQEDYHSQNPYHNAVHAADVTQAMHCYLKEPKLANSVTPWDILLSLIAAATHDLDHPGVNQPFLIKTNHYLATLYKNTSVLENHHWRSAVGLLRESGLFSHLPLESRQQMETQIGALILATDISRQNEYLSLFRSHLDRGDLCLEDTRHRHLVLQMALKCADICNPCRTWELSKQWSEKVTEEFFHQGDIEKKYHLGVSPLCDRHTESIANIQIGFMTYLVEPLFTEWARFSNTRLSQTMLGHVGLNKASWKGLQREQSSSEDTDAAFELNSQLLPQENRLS

Take `COc1cc2c(cc1OC)-c1c(-c3cccnc3)ncn1CC2`: the hepatocyte CLint in [1] was 1.7 µL/min/1e6 cells; in data set [13] it was 38.7 µL/min/1e6 cells; in data set [21] it was 11.8 µL/min/1e6 cells. Also, the Ki in data set [2] is greater than 4274 nM; in [3] it was greater than 4270 nM; in data set [4], greater than 4270 nM; in data set [5] it was greater than 4274 nM; in [7], 449 nM; in data set [9] it was greater than 4274 nM. Moreover, the Ki in data set [10] is greater than 4270 nM; in [11] it was greater than 4274 nM; in data set [12] it was greater than 4270 nM; in [18], 29 nM. The Activity result in [6] and in data set [19] was “Non-toxic” each time. Further, the outcome in data set [8] was Active. In data set [14], this compound yielded a solubility greater than 200 µM. In data set [15], this compound had a pKa of 3.5. Further, 10 µM produced 24% inhibition in [16]. Further, in data set [17], the efflux ratio was determined as 1.4. For the same compound, the inhibition in data set [20] is 45%.

Consider `COc1cc2c(cc1OC)-c1c(-c3cncs3)ncn1CC2`, for which the inhibitory constant (Ki) in data set [2] was greater than 2000 nM; in data set [3] it was greater than 2000 nM; in data set [4] it was greater than 2000 nM; in [5], greater than 2000 nM; in data set [7], 555 nM; in data set [9], greater than 2000 nM. Further, the inhibition constant (Ki) was greater than 2000 nM in [10], greater than 2000 nM in data set [11], greater than 2000 nM in data set [12] and 3700 nM in [23]. Further, the outcome in data set [22] was Active. Moreover, the solubility in data set [14] is greater than 200 µM. In addition, the concentration at 1 h in data set [24] came out at 350 ng/g. This compound displayed a pKa in data set [15] of 4.3. For the same compound, 10 µM produced 26% inhibition in data set [16].

For the origin of these results see ChEMBL document CHEMBL2016496, “The SAR development of dihydroimidazoisoquinoline derivatives as phosphodiesterase 10A inhibitors for the treatment of schizophrenia” (Bioorg Med Chem Lett, 2012).
